Source: ChEMBL document CHEMBL3352732, “Nannozinones and sorazinones, unprecedented pyrazinones from myxobacteria” (J Nat Prod, 2014)
Values after ≈ are worked out from the molar mass of the structure shown.

Assays:
[1] = test system: Paenibacillus polymyxa; assay: Antimicrobial activity against Paenibacillus polymyxa 36 after 24 to 48 hrs by serial dilution method; type: functional
In short: (§1)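 Compounds from 1 mg/mL stock, 2 and 20 μL aliquots, serially diluted 1:1 in 0.15 mL medium in microtiter plates. Shaken at 160 rpm, 30 °C, 24−48 h. MIC is the lowest concentration preventing visible growth.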

[2] = test system: Mycolicibacterium diernhoferi; assay: Antimicrobial activity against Mycobacterium diernhoferi 43542 after 24 to 48 hrs by serial dilution method; type: functional; in short: as §1
[3] = test system: Escherichia coli; assay: Antimicrobial activity against Escherichia coli 1116 after 24 to 48 hrs by serial dilution method; type: functional; in short: as §1
[4] = test system: Nocardia sp.; assay: Antimicrobial activity against Nocardia sp. 43069 after 24 to 48 hrs by serial dilution method; type: functional; in short: as §1
[5] = test system: Chromobacterium violaceum; assay: Antimicrobial activity against Chromobacterium violaceum 30191 after 24 to 48 hrs by serial dilution method; type: functional; in short: as §1
[6] = test system: Staphylococcus aureus; assay: Antimicrobial activity against Staphylococcus aureus 346 after 24 to 48 hrs by serial dilution method; type: functional; in short: as §1
[7] = test system: Saccharomyces cerevisiae; assay: Antimicrobial activity against Saccharomyces cerevisiae 70449 after 24 to 48 hrs by serial dilution method; type: functional
In short: (§2)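 Yeasts and filamentous fungi tested in MYC medium (1.0% glucose, 1.0% phytone peptone, 50 mM HEPES, pH 7.0). Aliquots of 2 and 20 μL from 1 mg/mL stock, 1:1 serial dilution in 0.15 mL medium in microtiter plates. Incubated at 30 °C with shaking at 160 rpm for 24−48 h. MIC read as the lowest concentration with no visible growth.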

[8] = Cytotoxicity against human KB3-1 cells by MTT assay; type: functional, cell-based; conditions: KB 3-1
In short: (§3)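 MTT assay in 96-well plates, giving IC50. Media: DMEM for KB-3-1, A431, A549 and L929; F12K for PC-3; RPMI for MCF-7; EBM-2 for HUVEC; McCoy's for SKOV-3. All media had 10% FBS, and cells were kept at 37 °C under 10% CO2. Methanol served as negative control and epothilone A as positive control.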

[9] = Cytotoxicity against human SKOV3 cells by MTT assay; type: functional, cell-based; conditions: SK-OV-3; in short: as §3
[10] = test system: HUVEC; assay: Cytotoxicity against HUVEC cells by MTT assay; type: functional, cell-based; conditions: Homo sapiens; in short: as §3
[11] = test system: Pseudomonas aeruginosa; assay: Antimicrobial activity against Pseudomonas aeruginosa 50071 after 24 to 48 hrs by serial dilution method; type: functional; in short: as §1
[12] = test system: Mucor hiemalis; assay: Antimicrobial activity against Mucor hiemalis 2656 after 24 to 48 hrs by serial dilution method; type: functional; in short: as §2
[13] = test system: Trichosporon oleaginosus; assay: Antimicrobial activity against Trichosporon oleaginosus 11815 after 24 to 48 hrs by serial dilution method; type: functional; conditions: Cutaneotrichosporon oleaginosum; in short: as §2
[14] = test system: A-431; assay: Cytotoxicity against human A431 cells by MTT assay; type: functional, cell-based; in short: as §3
[15] = test system: A549; assay: Cytotoxicity against human A549 cells by MTT assay; type: functional, cell-based; in short: as §3
[16] = test system: Candida albicans; assay: Antimicrobial activity against Candida albicans 1665 after 24 to 48 hrs by serial dilution method; type: functional; in short: as §2
[17] = test system: Wickerhamomyces anomalus; assay: Antimicrobial activity against Wickerhamomyces anomalus 6766 after 24 to 48 hrs by serial dilution method; type: functional; in short: as §2
[18] = test system: MCF7; assay: Cytotoxicity against human MCF7 cells by MTT assay; type: functional, cell-based; in short: as §3
[19] = test system: L929; assay: Cytotoxicity against mouse L929 cells by MTT assay; type: functional, cell-based; in short: as §3
[20] = Cytotoxicity against human PC3 cells by MTT assay; type: functional, cell-based; conditions: PC-3; in short: as §3

Compound	MIC [1]	MIC [2]	MIC [3]	MIC [4]	MIC [5]	MIC [6]	MIC [7]	IC50 [8]	IC50 [9]	IC50 [10]	MIC [11]	MIC [12]	MIC [13]	IC50 [14]	IC50 [15]	MIC [16]	MIC ([17]; Hansenula anomala)	IC50 [18]	IC50 [19]	IC50 [20]	also measured
CN(C)[C@@H]1C(O)=C(C(N)=O)C(=O)[C@@]2(O)C(O)=C3C(=O)c4c(O)cccc4[C@@](C)(O)[C@H]3[C@H](O)[C@@H]12.Cl [OXYTETRACYCLINE HYDROCHLORIDE]	6.7 mg/L	0.52 mg/L	0.42 mg/L	0.52 mg/L	1 mg/L	0.52 mg/L															
CC(=O)c1c(Cc2ccccc2)[nH]c(=O)c2cccn12	> 66.6 mg/L	> 66.6 mg/L	> 66.6 mg/L	66.6 mg/L (≈ 250 µM)	> 66.6 mg/L	> 66.6 mg/L	> 66.6 mg/L	5.3 µM	2.4 µM	15.5 µM	> 66.6 mg/L	> 66.6 mg/L	> 66.6 mg/L	8.45 µM	8.7 µM	> 66.6 mg/L	> 66.6 mg/L	14.1 µM	> 37.6 µM	16.9 µM	
NYSTATIN							16.6 mg/L					2.1 mg/L	4.2 mg/L			8.3 mg/L					MIC [17]: 16.6 mg/L
O=c1cnc(CCc2ccccc2)c2n1CCC2	66.6 mg/L (≈ 277 µM)	33.3 mg/L (≈ 139 µM)	66.6 mg/L (≈ 277 µM)	66.6 mg/L (≈ 277 µM)	66.6 mg/L (≈ 277 µM)	66.6 mg/L (≈ 277 µM)	66.6 mg/L (≈ 277 µM)	> 41.5 µM	> 41.5 µM	> 41.5 µM	66.6 mg/L (≈ 277 µM)	33.3 mg/L (≈ 139 µM)	66.6 mg/L (≈ 277 µM)	> 41.5 µM	> 41.5 µM	33.3 mg/L (≈ 139 µM)	> 66.6 mg/L	> 41.5 µM	> 41.5 µM	> 41.5 µM	
Cc1ccn2c(=O)c3cccn3c(=O)c12	> 66.6 mg/L	> 66.6 mg/L	> 66.6 mg/L	16.6 mg/L (≈ 82.9 µM)	> 66.6 mg/L	> 66.6 mg/L	> 66.6 mg/L	> 50 µM	> 50 µM		> 66.6 mg/L	> 66.6 mg/L	> 66.6 mg/L		> 50 µM	> 66.6 mg/L	66.6 mg/L (≈ 333 µM)	> 50 µM	> 50 µM	> 50 µM	
